The subject of series [1] is Trypanosoma cruzi. Put plainly: WHO-TDR: Chagas disease. It counts as functional, organism-based, Homo sapiens. Particulars: MRC5. The gist of the method: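 Each IC50 reflects antiparasitic potency against intracellular amastigotes of Trypanosoma cruzi Tulahuen CL2 beta-galactosidase strain. These were cultured in MRC-5SV2 human lung fibroblasts and exposed to a 10,000-compound diverse Life Chemicals library screened according to published standard procedures with a reference drug as positive control.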

For series [2], the system named is Trypanosoma brucei brucei. Briefly: WHO-TDR: Human African Trypanosomiasis (HAT). It is filed as functional, organism-based. The note with it: Squib-427. The gist of the method: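 Whole-organism screen of a 10,000-compound diverse library from Life Chemicals, filtered for drug-likeness and reactive groups, against bloodstream forms of Trypanosoma brucei Squib 427 strain. The assay followed previously published standard procedures, with reference drugs as positive controls. Antiparasitic potency is reported as IC50.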

For series [3], the system named is Plasmodium falciparum K1. Put plainly: WHO-TDR: Malaria. Particulars: Erythrocyte. It is filed as functional, organism-based, Homo sapiens. The method, boiled down: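 Whole-organism screen of a 10,000-compound diverse library from Life Chemicals, filtered for drug-likeness and reactive groups, against intra-erythrocytic Plasmodium falciparum K1 strain in human red blood cells. The assay followed previously published standard procedures, with a reference drug as positive control. Antiplasmodial potency is reported as IC50.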

Series [4] relates to Schistosoma mansoni. Put plainly: WHO-TDR: Schistosomiasis. It counts as functional. Further details: concentration or dose not given beside the values. The gist of the method:
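Whole-organism screen of a 10,000-compound diverse library from Life Chemicals, filtered for drug-likeness and reactive groups, against larval and/or adult worms of Schistosoma mansoni Puerto Rican strain. The assay followed previously published standard procedures, with a reference drug as positive control. Activity is reported as percent inhibition and as IC50.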

The nature of series [5]: WHO-TDR: Cytotoxicity. It counts as toxicity, cell-based. The note with it: human, MRC5 cells.
In series [6] the test system is Leishmania infantum. Briefly: WHO-TDR: Leishmaniasis. It counts as functional, organism-based, Mus musculus. Particulars: Macrophage. The method, boiled down: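 Whole-organism screen of a 10,000-compound diverse library from Life Chemicals, filtered for drug-likeness and reactive groups, against intracellular amastigotes of Leishmania infantum MHOM/MA(BE)/67 in murine peritoneal macrophage host cells. The assay followed previously published standard procedures, with a reference drug as positive control. Antiparasitic potency is reported as IC50.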

In series [7] the test system is Brugia malayi. Briefly: WHO-TDR: Lymphatic Filariasis. It is filed as functional. Further details: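 tested at 10 µM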. The method, boiled down:
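Whole-organism screen of a 10,000-compound diverse library from Life Chemicals, filtered for drug-likeness and reactive groups, against Brugia malayi microfilariae. The assay followed previously published standard procedures, with reference drugs as positive controls. Activity is reported as percent inhibition and as IC50.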

In series [8] the test system is Onchocerca ochengi. Briefly: WHO-TDR: Onchocerciasis. It counts as functional. More on the design: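 at 12.5 µM on microfilariae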. The method, boiled down: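 Whole-organism screen of a 10,000-compound diverse library from Life Chemicals, filtered for drug-likeness and reactive groups, against microfilariae of Onchocerca ochengi or Onchocerca lienalis, used as animal-pathogen stand-ins for the human parasite. The assay followed previously published standard procedures, with reference drugs as positive controls. Activity is reported as percent inhibition and as IC50.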

In brackets after ≈: the same amount, converted by molar mass.

The term IC50 denotes the point on the concentration scale where inhibition reaches its midpoint. By % Inhibition is commonly meant the percentage by which the read-out fell short of the control.

`O=S(=O)(c1ccc(Cl)s1)N1CCN(c2ccc(-c3ccccn3)nn2)CC1`: the IC50 in series [1] was 0.438 µg/mL (≈ 1.04 µM); in series [2], more than 12.7 µg/mL; in series [3], more than 12.7 µg/mL; in series [5], more than 12.7 µg/mL; in series [6] it was more than 12.7 µg/mL. For the same compound, the “% Inhibition” value in series [4], in series [7] and in series [8] was 0% each time.
Consider `CCn1nc(C)cc1C(=O)N1CCN(c2nc3c(C)ccc(C)c3s2)CC1`, for which the concentration for half-maximal inhibition (IC50) in series [1], in series [2], in series [3], in series [5] and in series [6] was more than 11.5 µg/mL each time. Further, the results for the “% Inhibition” value in series [4], in series [7] and in series [8] were 16.7%, 0% and 100%, respectively.
Take `Cc1ccc(-n2ccnc2N2CCN(C(=O)c3ccc4ccccc4c3)CC2)cc1`: the IC50 in series [1] stood at 2.67 µg/mL (≈ 6.73 µM); in series [2] it was 4.21 µg/mL (≈ 10.6 µM); in series [3], 4.25 µg/mL (≈ 10.7 µM); in series [5] it was 2.65 µg/mL (≈ 6.67 µM); in series [6], 2.56 µg/mL (≈ 6.45 µM). The “% Inhibition” value in series [4] came out at 8.3%; in series [7], 0%; in series [8] it was 100%.
`Cc1noc(C)c1CCc1nc(-c2ccc(Cl)cc2)no1`: the IC50 in series [1] is 2.88 µg/mL (≈ 9.49 µM); in series [2] it was more than 9.11 µg/mL; in series [3], 4.72 µg/mL (≈ 15.5 µM); in series [5], 3.27 µg/mL (≈ 10.8 µM); in series [6] it was more than 9.11 µg/mL. For the same compound, the “% Inhibition” value in series [4] is reported as 0%; in series [7], 0%; in series [8], 100%.
As to `Cn1ccnc1N1CCN(CC(=O)Nc2ccc(OC(F)(F)F)cc2)CC1`, the IC50 was more than 11.5 µg/mL in series [1]; 5.13 µg/mL (≈ 13.4 µM) in series [2]; more than 11.5 µg/mL in series [3]; more than 11.5 µg/mL in series [5]; 0.372 µg/mL (≈ 0.97 µM) in series [6]. The “% Inhibition” value is 0% in series [4], 0% in series [7] and 50% in series [8].
Regarding `O=C(CCCn1nc(-c2ccc(F)cc2)ccc1=O)Nc1ccc(C(F)(F)F)cc1`, the IC50 in series [1], in series [2], in series [3], in series [5] and in series [6] was more than 12.6 µg/mL in each case. Moreover, the figures for the “% Inhibition” value in series [4], in series [7] and in series [8] were 0%, 0% and 100%, respectively.
For the compound `COc1ccc2nc(-c3ccc(OC)c(NC(=O)c4c(F)cccc4Cl)c3)cn2n1`, the half-inhibitory concentration (IC50) in series [1] was more than 12.8 µg/mL; in series [2] it was more than 12.8 µg/mL; in series [3], more than 12.8 µg/mL; in series [5], more than 12.8 µg/mL; in series [6], 0.415 µg/mL (≈ 0.972 µM). In addition, the “% Inhibition” value in series [4], in series [7] and in series [8] was 0% throughout.
Take `CSc1ccc2nc(N(Cc3cccnc3)C(=O)c3ccc(C(=O)c4ccccc4)cc3)sc2c1`: the IC50 was 0.874 µg/mL (≈ 1.76 µM) in series [1]; more than 14.9 µg/mL in series [2]; more than 14.9 µg/mL in series [3]; more than 14.9 µg/mL in series [5]; more than 14.9 µg/mL in series [6]. Moreover, the “% Inhibition” value in series [4], in series [7] and in series [8] was 0% throughout.
Consider `Cc1cc(C(=O)Nc2nnc(-c3ccc(Br)s3)o2)nn1C`, for which the IC50 in series [1] was more than 11 µg/mL; in series [2], more than 11 µg/mL; in series [3], more than 11 µg/mL; in series [5] it was 3.2 µg/mL (≈ 8.68 µM); in series [6] it was more than 11 µg/mL. Further, the “% Inhibition” value in series [4] came out at 8.3%; in series [7], 0%; in series [8], 100%.
Take `Cc1ccc(-n2ccnc2N2CCN(C(=O)/C=C\c3ccccc3)CC2)cc1`: the IC50 in series [1] was 3.88 µg/mL (≈ 10.4 µM); in series [2], 4.07 µg/mL (≈ 10.9 µM); in series [3] it was 6.82 µg/mL (≈ 18.3 µM); in series [5], more than 12.3 µg/mL; in series [6], more than 12.3 µg/mL. In addition, the figures for the “% Inhibition” value in series [4], in series [7] and in series [8] were 25%, 0% and 100%, respectively.
In the case of `CN(C1CC1)S(=O)(=O)c1ccc(C(=O)Nc2nnc(-c3ccc(Br)s3)o2)cc1`, the IC50 in series [1] was 4.76 µg/mL (≈ 9.85 µM); in series [2], 4.75 µg/mL (≈ 9.83 µM); in series [3] it was more than 14.5 µg/mL; in series [5], 3.91 µg/mL (≈ 8.09 µM); in series [6], 4.69 µg/mL (≈ 9.71 µM). Also, the “% Inhibition” value in series [4] amounted to 0%; in series [7] it was 0%; in series [8], 100%.
As to `Cc1ccc(-c2ccc(=O)n(CCCNS(=O)(=O)c3ccc(Cl)s3)n2)cc1`, the half-inhibitory concentration (IC50) was more than 12.7 µg/mL in series [1]; more than 12.7 µg/mL in series [2]; more than 12.7 µg/mL in series [3]; 5.29 µg/mL (≈ 12.5 µM) in series [5]; more than 12.7 µg/mL in series [6]. Also, the “% Inhibition” value in series [4] is 0%; in series [7], 0%; in series [8] it was 100%.
`O=c1ccc(-c2ccc(F)cc2)nn1CCCNS(=O)(=O)/C=C/c1ccccc1`: the IC50 in series [1] is more than 12.4 µg/mL; in series [2], 5.43 µg/mL (≈ 13.1 µM); in series [3] it was 6.97 µg/mL (≈ 16.9 µM); in series [5] it was 6.58 µg/mL (≈ 15.9 µM); in series [6], more than 12.4 µg/mL. Also, the “% Inhibition” value in series [4] is reported as 0%; in series [7], 0%; in series [8], 100%.
`Cc1ccc(S(=O)(=O)NCCNc2ccc(Nc3cccc(C)n3)nn2)c(C)c1`: the IC50 in series [1] was 3.96 µg/mL (≈ 9.61 µM); in series [2], 4.01 µg/mL (≈ 9.71 µM); in series [3] it was more than 12.4 µg/mL; in series [5], more than 12.4 µg/mL; in series [6] it was 8.43 µg/mL (≈ 20.4 µM). In addition, the “% Inhibition” value amounted to 0% in series [4], 0% in series [7] and 100% in series [8].
On to `COc1ccc(Cl)c2sc(N(CCCn3ccnc3)C(=O)c3cccc(F)c3)nc12`, for which the IC50 was 3.68 µg/mL (≈ 8.27 µM) in series [1]; 4.67 µg/mL (≈ 10.5 µM) in series [2]; 3.63 µg/mL (≈ 8.15 µM) in series [3]; 4.08 µg/mL (≈ 9.16 µM) in series [5]; more than 14.4 µg/mL in series [6]. For the same compound, the “% Inhibition” value in series [4] was determined as 0%; in series [7], 0%; in series [8], 100%.
`CCCC(=O)N1CCN(c2ccc(Nc3ccncc3)nn2)CC1`: the IC50 in series [1] is more than 9.79 µg/mL; in series [2] it was more than 9.79 µg/mL; in series [3], more than 9.79 µg/mL; in series [5] it was more than 9.79 µg/mL; in series [6], 0.317 µg/mL (≈ 0.971 µM). The “% Inhibition” value in series [4], in series [7] and in series [8] was 0% each time.
As to `COc1ccc(-c2cccc(NC(=O)Nc3ccc(C)cc3)c2)nn1`, the IC50 in series [1] was 7.36 µg/mL (≈ 22 µM); in series [2], more than 10 µg/mL; in series [3], more than 10 µg/mL; in series [5], more than 10 µg/mL; in series [6] it was more than 10 µg/mL. Further, the “% Inhibition” value in series [4] is 58.3%; in series [7] it was 0%; in series [8] it was 100%.
On to `CCn1ccc(C(=O)Nc2ccc(C)cc2C(=O)c2ccccc2)n1`, for which the IC50 in series [1], in series [2], in series [3], in series [5] and in series [6] was more than 10 µg/mL throughout. For the same compound, the results for the “% Inhibition” value in series [4], in series [7] and in series [8] were 0%, 0% and 100%, respectively.
`COc1cccc(-c2cc(CC(=O)NCc3c(F)cccc3F)no2)c1`: the IC50 in series [1] was more than 10.8 µg/mL; in series [2], more than 10.8 µg/mL; in series [3], more than 10.8 µg/mL; in series [5] it was more than 10.8 µg/mL; in series [6] it was 3.48 µg/mL (≈ 9.71 µM). The “% Inhibition” value in series [4] is recorded as 0%; in series [7], 0%; in series [8], 100%.
For the compound `CSc1cccc2sc(N3CCN(C(=O)c4ccccc4)CC3)nc12`, the IC50 in series [1] was 4.19 µg/mL (≈ 11.3 µM); in series [2] it was more than 11.1 µg/mL; in series [3] it was more than 11.1 µg/mL; in series [5], more than 11.1 µg/mL; in series [6], more than 11.1 µg/mL. Moreover, the “% Inhibition” value in series [4] was found to be 0%; in series [7] it was 0%; in series [8], 100%.
Take `COc1ccc(CC(=O)N2CCN(c3nccn3-c3cccc(Cl)c3)CC2)cc1OC`: the IC50 in series [1] is more than 14.3 µg/mL; in series [2] it was more than 14.3 µg/mL; in series [3], more than 14.3 µg/mL; in series [5], more than 14.3 µg/mL; in series [6], 0.464 µg/mL (≈ 1.05 µM). Moreover, the “% Inhibition” value worked out at 16.7% in series [4], 0% in series [7] and 0% in series [8].
Regarding `O=C(NCCc1ccc(Cl)cc1)c1csc(NS(=O)(=O)c2ccccc2)n1`, the IC50 in series [1], in series [2], in series [3], in series [5] and in series [6] was more than 12.7 µg/mL each time. Further, the “% Inhibition” value in series [4] is given as 0%; in series [7], 20%; in series [8], 100%.

The values above are taken from ChEMBL document CHEMBL2093137, “WHO-TDR NTD Screening”.
